This assay concerns the target T1, Adenosine deaminase (Bos taurus) (UniProt P56658).
T1 sequence (whole entry): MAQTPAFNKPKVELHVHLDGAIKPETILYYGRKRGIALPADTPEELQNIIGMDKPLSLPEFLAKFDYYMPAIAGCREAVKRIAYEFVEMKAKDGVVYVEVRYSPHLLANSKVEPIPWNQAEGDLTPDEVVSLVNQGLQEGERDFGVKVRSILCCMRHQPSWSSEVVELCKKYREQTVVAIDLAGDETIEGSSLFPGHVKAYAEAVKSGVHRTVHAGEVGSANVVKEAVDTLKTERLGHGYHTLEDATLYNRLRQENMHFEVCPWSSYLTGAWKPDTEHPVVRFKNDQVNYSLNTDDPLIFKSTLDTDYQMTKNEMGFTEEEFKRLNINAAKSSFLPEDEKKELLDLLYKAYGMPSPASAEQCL
Description: Kcat/KM of compound against adenosine deaminase (ADA) was determined. Summed up:
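Deamination by calf intestinal mucosa adenosine deaminase (0.15 units, MW 33 000, in 2 mL) in phosphate buffer pH 7.4 at 25 °C, substrate 15–100 μM, monitored by UV at 265 nm. Initial rates from graphical fitting of concentration vs time; Vmax and KM from Lineweaver–Burk plot, kcat calculated from enzyme amount.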

Molecules are shown by their SMILES.

In turn, `Nc1ncnc2c1ncn2[C@@H]1O[C@H](CO)[C@@H](O)[C@H]1O` came in with a k cat/Km of 3.1e+06 M⁻¹ s⁻¹.

Source of the values: ChEMBL document CHEMBL1148339, “Synthesis, structure-activity relationships, and drug resistance of beta-d-3'-fluoro-2',3'-unsaturated nucleosides as anti-HIV Agents” (J Med Chem, 2004).
